Assay results taken from publication PMC7124310 (Peptides, 2003).
No end group written: not given here.

Assays:
E. coli O18:K1:H7 Bort = test: MIC, microdilution susceptibility test; format: cell-based, Escherichia coli; settings: strain used in peritonitis model; Mueller–Hinton broth
Procedure, shortened: (§1)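 Strains were stored at −80 °C and subcultured in LB broth before use. MIC was determined by broth microdilution following NCCLS guidelines in Mueller–Hinton broth with logarithmic-phase bacteria. Values are the mean of at least four independent experiments.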

P. aeruginosa ATCC 27853 = test: MIC, microdilution susceptibility test; format: cell-based, Pseudomonas aeruginosa; settings: strain used in peritonitis model; Mueller–Hinton broth
Procedure, shortened: as §1

S. aureus MRSA = test: MIC, microdilution susceptibility test; format: cell-based, Staphylococcus aureus; settings: strain used in peritonitis model; Mueller–Hinton broth
Procedure, shortened: as §1

Vero76 cells = test: Peptide cytotoxicity, neutral red uptake assay; format: cell-based; settings: for Cell survival: 30 min at 37°C, neutral red uptake after 48 h, uninfected cells
Procedure, shortened: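 Confluent uninfected Vero76 monolayers (MEM, 10% FCS, penicillin/streptomycin) were exposed to test peptide (0.5–50 μM range, in MEM) for 30 min at 37 °C, 5% CO2. Cells were washed and kept 48 h in growth medium, then given 50 μg/ml neutral red for 3 h. They were fixed in formaldehyde/CaCl2, the dye was extracted with acidified ethanol, and A550 was read. Triplicates, two experiments.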

mammalian cells = settings: cited from earlier work
[1] = test system: Gram-negative and -positive clinical isolates; test: MIC, microdilution susceptibility test, whole panel of clinical isolates; format: cell-based; settings: 53 bacterial isolates incl. antibiotic-resistant strains
Procedure, shortened: as §1

Gram-positive strains = test: MIC, microdilution susceptibility test, Gram-positive isolates; format: cell-based; settings: Gram-positive strains (Fig. 1 and Table 2)
Procedure, shortened: as §1

[2] = test system: human herpes simplex virus type 1 (HSV-1); test: Virus yield inhibition assay; format: cell-based, HSV-1 in Vero76 cells; settings: mean of two independent experiments in triplicate
Procedure, shortened: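 Confluent Vero76 monolayers were infected with 10^4 […] HSV-1 together with test peptide in MEM for 30 min at 37 °C, washed with PBS, and incubated 24 h. They were freeze-thawed three times. Ten-fold supernatant dilutions were adsorbed 1 h onto fresh monolayers under a 0.8% carboxymethylcellulose/2% FCS overlay for 3 days. Plaques were stained with crystal violet and counted as % inhibition versus untreated controls. Triplicates, repeated.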

[3] = test system: A. baumannii and P. aeruginosa; test: MIC, microdilution susceptibility test; format: cell-based, Acinetobacter baumanni, Pseudomonas aeruginosa; settings: clinical isolates (Fig. 2)
Procedure, shortened: as §1

Gram-negative species = test: MIC, microdilution susceptibility test, Gram-negative isolates; format: cell-based; settings: Gram-negative species (Fig. 2 and Table 2)
Procedure, shortened: as §1

In vivo toxicity, i.v. = test: In vivo toxicity, i.v.; set-up: species or system male Balb/c mice; settings: single dose, Litchfield and Wilcoxon
Procedure, shortened: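 Male Balb/c mice (about 20 g, 4 weeks old) received a single i.v. injection of increasing doses of test peptide in sterile PBS, with vehicle-only controls. Behaviour and survival were monitored for 7 days. LD50 was calculated by the Litchfield–Wilcoxon method.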

[4] = 12 mg/kg peptide i.v.; cited from earlier work

GGLRSLGRKILRAWKKYG-NH2 [BMAP-28(1–18)]
MIC (E. coli O18:K1:H7 Bort): 2 µM | MIC (P. aeruginosa ATCC 27853): 2 µM | MIC (S. aureus MRSA): 4 to 8 µM | toxicity to Vero cells (Vero76 cells; 5 μM peptide): not toxic | cytotoxic and haemolytic activities (mammalian cells): virtually devoid

GGLRSLGRKILRAWKKYGPIIVPIIRI-NH2 [BMAP-28]
MIC (E. coli O18:K1:H7 Bort): 2 µM | MIC (P. aeruginosa ATCC 27853): 2 µM | MIC (S. aureus MRSA): 2 µM | MIC values in most cases [1]: 1 to 8 µM | MIC values (Gram-positive strains): 1 to 8 µM | Cell survival (Vero76 cells; 0.5 μM peptide): 100% | cells taking up the neutral red dye (cytotoxicity) (Vero76 cells; 5 μM peptide): 17% | Cell survival (Vero76 cells; 5 μM peptide): 83% | Cell survival (Vero76 cells; 50 μM peptide): 5% | Virus yield inhibition ([2]; 0.5 μM peptide): 10% | Virus yield inhibition ([2]; 5 μM peptide): 72% | concentration range toxic to mammalian cells (mammalian cells): above 10 μM

GGLRSLGRKILRAWKKYGPQATPATRQ-NH2 [mBMAP-28]
MIC (E. coli O18:K1:H7 Bort): 2 µM | MIC (P. aeruginosa ATCC 27853): 2 µM | MIC (S. aureus MRSA): >32 µM | MIC values (Gram-positive strains): > 32 µM | MICs [3]: 0.25 to 1 µM

GRFKRFRKKFKKLFKKLS-NH2 [BMAP-27(1–18)]
MIC (E. coli O18:K1:H7 Bort): 8 µM | MIC (P. aeruginosa ATCC 27853): 2 µM | MIC (S. aureus MRSA): 4 to 8 µM | cytotoxic and haemolytic activities (mammalian cells): virtually devoid

GRFKRFRKKFKKLFKKLSPVIPLLHL-NH2 [BMAP-27]
MIC (E. coli O18:K1:H7 Bort): 0.5 µM | MIC (P. aeruginosa ATCC 27853): 1 µM | MIC (S. aureus MRSA): 4 µM | MIC values in most cases [1]: 1 to 8 µM | MIC values (Gram-negative species): 1 to 2 µM | cytotoxicity to Vero cells (Vero76 cells; lowest peptide concentration tested (range 0.5–50 μM)): cytotoxic even at the lowest peptide concentration tested | LD50 (In vivo toxicity, i.v.): 10 mg/kg | concentration range toxic to mammalian cells (mammalian cells): above 10 μM

ILRAWKKYGPIIVPIIRI-NH2 [BMAP-28(10–27)]
MIC (E. coli O18:K1:H7 Bort): 2 µM | MIC (P. aeruginosa ATCC 27853): 8 µM | MIC (S. aureus MRSA): 8 µM

indolicidin: a bovine cathelicidin peptide (ILPWKWPWWPWRR; ends and bridges not checked; UniProt P33046 131-143, looked up)
toxicity to mice when injected i.v. [4]: all treated animals died
